Measured values from BindingDB's records for doi:10.1021/jm300238h (Sanford-Burnham Medical Research Institute, 2012).

Target: Protease (Human immunodeficiency virus 1, UniProt Q9YQ12)
Assay: Inhibition of wild type HIV1 protease by FRET assay
Procedure, shortened: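 Recombinant HIV-1 protease Q7K, desalted into 20 mM sodium acetate pH 5, apparent concentration ~50 nM (UV 280 nm). Inhibitors in DMSO, 12 concentrations, added with protease to buffer pH 4.7 (0.1 M NaOAc, 1 M NaCl, 1 mM EDTA, 1 mM DTT, 2% DMSO, 1 mg/mL BSA). Cleavage started by injecting EDANS/DABCYL peptide substrate. Ki from initial velocities fitted to the Morrison equation.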

Chain of Protease (Q9YQ12 whole entry): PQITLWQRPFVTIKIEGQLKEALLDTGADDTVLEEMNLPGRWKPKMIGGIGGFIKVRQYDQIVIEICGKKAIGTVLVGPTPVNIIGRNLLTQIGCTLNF

Ki: 1 pM
Compound: COc1ccc(S(=O)(=O)N(CC(C)C)C[C@@H](O)[C@H](Cc2ccccc2)NC(=O)[C@@H]2CN(c3cccc(C(C)=O)c3)C(=O)O2)cc1 [(5S)-3-(3-Acetylphenyl)-N-[(1S,2R)-1-benzyl-2-hydroxy-3-[isobutyl[(4-methoxyphenyl)sulfonyl]amino]propyl]-2-oxooxazolidine-5-carboxamide]
